An excerpt weighted towards active compounds, which were near 2.3% of everything screened.
TCR-CD3 inh: blocks the human TCR-CD3 interaction. TAMRA-labeled TCR probe fluorescence, biochemical. inhibition, % at 9.4 µM. actives 0.37% (n = 360,000);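 also: recombinant mutant TCR 2C K166C tagged with TAMRA read by polarization; 0% = receptor in buffer alone and 100% = receptor with positive control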
ABHD4 inh: inhibitors of mouse ABHD4 | Q8VD66 | purified mABHD4, FP-Rh probe fluorescence polarization | inhibition, % at 8.92 µM | actives 0.54% (n = 370,000) | AID 720543;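 active = inhibition exceeding the mean over every tested compound plus 3 SD, cut at about 30% in these data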;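 also: 0% = plate median of compound wells and 100% = S159A mutant with DMSO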
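Assay system: wild-type mouse ABHD4 protein; compound: single nominal dose of 8.92 µM, 0.89% DMSO final; schedule: 45 min + 60 min at 25 °C; measured by: FP readout, ex 525 nm / em 598 nm; evaluation: % inhibition of FP-Rh probe binding versus controls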
SIAE primary: blocks human sialic acid acetylesterase; SIAE FP-Rh probe binding, fluorescence polarization; actives 0.69% (n = 370,000); Q9HAT2; inhibition, % at 9.66 µM; AID 1053197;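 active = inhibition above a cutoff: mean of compounds within the control limits plus 3 SD of those, cut at about 17% in these data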;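 also: 0% = plate median of compound wells and 100% = probe without SIAE protein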
pPAFAH FP inh: pPAFAH (human) enzyme inhibition | recombinant pPAFAH, FP-rhodamine probe fluorescence polarization | actives 1.5% (n = 330,000) | inhibition, % at 3.39 µM | AID 463082;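 active = inhibition above the mean inhibition across the screen plus 3 SD, cut at about 25% in these data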;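 also: inhibitors block binding of the rhodamine activity-based probe so polarization drops; 0% = enzyme with DMSO and 100% = wells lacking pPAFAH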
Target sequence (Q13093 whole entry, looked up): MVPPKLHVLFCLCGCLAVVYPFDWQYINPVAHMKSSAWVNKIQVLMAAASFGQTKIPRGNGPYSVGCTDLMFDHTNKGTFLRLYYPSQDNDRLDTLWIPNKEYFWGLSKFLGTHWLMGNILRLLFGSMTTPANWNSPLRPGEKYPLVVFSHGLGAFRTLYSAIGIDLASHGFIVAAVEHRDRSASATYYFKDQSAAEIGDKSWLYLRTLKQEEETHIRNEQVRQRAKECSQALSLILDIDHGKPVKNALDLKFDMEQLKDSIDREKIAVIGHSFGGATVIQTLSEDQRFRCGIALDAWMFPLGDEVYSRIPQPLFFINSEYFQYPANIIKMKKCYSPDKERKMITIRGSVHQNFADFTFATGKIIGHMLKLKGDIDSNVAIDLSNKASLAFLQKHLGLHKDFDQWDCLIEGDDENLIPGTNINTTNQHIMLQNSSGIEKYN
HTRA1 inhibitor: HTRA1 (human) protease inhibition. inhibition, % at 5.96 µM. recombinant HTRA1, FP-rhodamine activity-based probe, fluorescence polarization. Q92743. actives 0.5% (n = 340,000); in the data active = inhibition above about 36%;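 also: 0% = enzyme with DMSO and 100% = wells lacking enzyme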
pPAFAH FP conf: confirmation of human plasma PAF acetylhydrolase (pPAFAH) inhibitors; shares compounds with pPAFAH FP inh; recombinant pPAFAH, FP-Rh probe fluorescence polarization; inhibition, % at 3.39 µM; actives 72% (n = 2,300); AID 463230;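 active = mean inhibition of the triplicate above the hit cutoff set for the earlier primary screen, cut at about 25% in these data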;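 also: 0% = enzyme with DMSO and 100% = wells lacking pPAFAH enzyme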
HTRA1 conf: HTRA1 (human) inhibition, confirmation | recombinant HTRA1, FP-rhodamine activity-based probe, fluorescence polarization | shares compounds with HTRA1 inhibitor | inhibition, % at 5.96 µM | actives 66% (n = 1,600);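 active = mean inhibition over three repeats above a set limit taken from the earlier primary screen, cut at about 37% in these data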;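 also: 0% = HTRA1 with DMSO and 100% = wells lacking HTRA1; inhibitors block probe binding so polarization drops and inhibition rises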
BSA probe FL: BSA probe counter-screen for TCR-CD3 inhibitors; shares compounds with TCR-CD3 inh; TAMRA-labeled BSA probe fluorescence counterscreen; inhibition, % at 9.4 µM; actives 10% (n = 1,200); in the data active = inhibition above about 23%;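 also: 0% = buffer low control and 100% = reference high control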
TCR-CD3 conf: TCR-CD3 interaction inhibition, confirmation. inhibition, % at 9.4 µM. actives 48% (n = 1,200). TAMRA-labeled TCR probe fluorescence binding assay. shares compounds with TCR-CD3 inh
mABHD4 conf: confirmation of mouse ABHD4 inhibitors; purified mABHD4, FP-Rh probe fluorescence polarization; shares compounds with ABHD4 inh; actives 55% (n = 1,800); inhibition, % at 8.92 µM; AID 720658;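 active = mean inhibition across replicates above the hit cutoff set in the primary screen, cut at about 30% in these data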;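 also: 0% = wild-type ABHD4 with DMSO and 100% = catalytically dead S159A mutant with DMSO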
Starred values were filed as active, the others as inactive; nt = no result shown. Rule as the data show it, unless noted: active = inhibition above about 19%; inactive = the rest.

SMILES	TCR-CD3 inh	ABHD4 inh	SIAE primary	pPAFAH FP inh	HTRA1 inhibitor	pPAFAH FP conf	HTRA1 conf	mABHD4 conf	others
COc1ccc(CC(=O)NC2CCCCN(Cc3ccc(Cl)cc3)C2=O)cc1OC (stereo not drawn)	nt	-7	0	nt	nt	nt	nt	nt
COC(=O)C1CN(Cc2cn(Cc3ccc(Cl)cc3)nn2)CCS(=O)(=O)N1Cc1ccc(OC)cc1 (stereo not drawn)	nt	2	2	nt	nt	nt	nt	nt
CC1CCC/C(=C\Nc2ccc(O)cc2)C1=O (stereo not drawn)	24*	44*	16	35*	39*	3	9	22	BSA probe FL=2;TCR-CD3 conf=3
CCCC(=O)C1=C(O)C(C(=O)OC)C(C)(C)CC1=Nc1ccc(N)cc1 (stereo not drawn)	0	-3	-2	1	-1	nt	nt	nt
CC(C)C[C@@H](CO)N1Cc2nnn(Cc3ccccc3)c2-c2ccccc2S1(=O)=O	nt	5	-4	nt	nt	nt	nt	nt
Cc1cccc(N/N=C/c2ccc(O)c(O)c2O)c1	6	36*	-2	45*	59*	44*	62*	35*
C#CCN1CC(N(C)CCOC(=O)c2ccc(C(C)(C)C)cc2)CS1(=O)=O (stereo not drawn)	nt	6	4	nt	nt	nt	nt	nt
COc1cccc(/C=N/NC(=O)c2ccc(=O)n(C)c2)c1O	-8	0	3	6	3	nt	nt	nt
CC1=NN(c2cccc(C(=O)O)c2)C(=O)/C1=C\C=C\c1ccco1	19*	40*	12	45*	16	32*	nt	57*	BSA probe FL=-10;TCR-CD3 conf=15
Cc1ccc2nc(-c3ccccc3)cn2c1	5	-3	0	-4	0	nt	nt	nt
CC1CCCC(NC(=O)Cc2ccc(Br)cc2)C1C (stereo not drawn)	-1	-4	6	9	-11	nt	nt	nt
CCOc1ccccc1C1C(C#N)=C(N)Oc2cc(N)ccc21 (stereo not drawn)	-2	31*	4	41*	9	3	nt	-1
CCNC(=O)NC(=O)C(C)Sc1ccc2c(c1)OCCO2 (stereo not drawn)	-12	-18	-7	1	0	nt	nt	nt
COc1ccc(S[C@]2(C(=O)N3CCCC3)CC(=O)N(c3ccc4c(ccn4C)c3)[C@@H]2c2ccc(OC)cc2)cc1	nt	10	7	nt	nt	nt	nt	nt
N#CCC(=O)Nc1ccc(C(=O)OCC(=O)Nc2ccccc2Sc2ccccc2)cc1	9	52*	8	71*	nt	6	nt	-77
COc1cccc(=O)c2c(C)n(-c3ccc(C(=O)O)cc3)c(C)c12	0	30*	-2	37*	11	1	nt	16
O=c1cc(-c2ccc(O)c(O)c2)oc2c1ccc1ccccc12	40*	34*	-3	78*	66*	82*	74*	31*	BSA probe FL=-5;TCR-CD3 conf=75*
COc1cccc(NC(=O)C2CCCN2C(=O)Nc2ccc(Cl)cc2)c1 (stereo not drawn)	nt	0	-6	nt	nt	nt	nt	nt
CCCCCC(=O)Nc1nc(C)c(-c2csc(Nc3cc(OC)ccc3OC)n2)s1	1	44*	16	40*	42*	29*	21	56*
Cc1cc(C)c(S(=O)(=O)Nc2cc(SCC(=O)O)c(O)c3ccccc23)cc1C	nt	nt	nt	16	nt	nt	nt	nt
CCOC(=O)C(C(C)=O)c1c(Br)c(O)c(O)c2c(C(=O)c3ccc(C)cc3)coc12 (stereo not drawn)	-1	32*	-4	47*	69*	35*	78*	38*
O=[N+]([O-])c1c(NCCCO)cc(SCc2ccco2)c2nonc12	11	54*	-2	59*	11	-2	nt	16
Cc1ccc(C(=O)N/N=C\c2ccc(Br)o2)o1	1	-4	0	-4	2	nt	nt	nt
COc1cccc(N=Nc2ccc(O)c3ncccc23)c1	0	43*	8	60*	76*	25*	67*	48*
C[C@@H]1OC(C2CCCCC2)N(C)[C@H]2C[C@H]3c4[nH]c5cccc(-c6ccccc6)c5c4CCN3C[C@@H]12 (stereo partly drawn)	nt	9	-1	nt	nt	nt	nt	nt
SMILES	TCR-CD3 inh	ABHD4 inh	SIAE primary	pPAFAH FP inh	HTRA1 inhibitor	pPAFAH FP conf	HTRA1 conf	mABHD4 conf	others
CCCCCCCCCCCCCCCC[n+]1cccc2ccccc21	5	37*	2	57*	64*	33*	71*	54*
CCOC(=O)c1c(N)sc(=S)c2c1CCC2	13	42*	4	49*	38*	16	22	28
CCCCCCC(=O)Nc1nc(C)c(-c2csc(Nc3cc(OC)ccc3OC)n2)s1	6	34*	11	47*	16	41*	nt	49*
O=C(O)c1ccc(N/N=C/c2cn(Cc3ccccc3F)c3ccccc23)cc1	1	46*	15	46*	5	63*	nt	69*
CC(N)c1csc(Nc2ncccn2)n1 (stereo not drawn)	4	3	0	nt	nt	nt	nt	nt
Cc1cc2c(NC(=O)CCCC(=O)O)cccc2nn1	-6	2	2	0	-5	nt	nt	nt
Cc1cccc(C)c1NC(=O)CN(C)C(=O)c1cc([N+](=O)[O-])ccc1N1CCOCC1	3	6	3	4	1	nt	nt	nt
CCCSC1=N/C(=C\C=C\c2ccco2)C(=O)S1	15	36*	11	45*	30	13	nt	4
Cc1cccc(NNC(=O)C(=O)NNc2cccc(C)c2)c1	5	10	11	5	nt	nt	nt	nt
O=C(OCc1cn(Cc2cccc(F)c2F)nn1)N1CCOCC1	nt	1	2	nt	nt	nt	nt	nt
CCOc1cccc(=O)c2c(C)n(-c3ccc(C(=O)O)cc3)c(C)c12	13	39*	1	38*	8	21	nt	25
CCOc1ccccc1N1CCN(C(=O)c2ccccc2)CC1	6	5	8	-1	5	nt	nt	nt
CCOC(=O)[C@]12CCCC=C1N(CCCOC)C(=O)[C@@H]2CC(=O)NCc1ccc(C)o1	nt	-5	-7	nt	nt	nt	nt	nt
Nc1nc2cc3c(cc2cc1C(=O)NCCc1c[nH]c2ccccc12)OCO3	-5	8	11	nt	nt	nt	nt	nt
CC(C)(C)c1ccc(O)c(N=Cc2cc3c(cc2[N+](=O)[O-])OCO3)c1	17	49*	10	41*	39*	15	9	40*
O=c1oc2ccccc2c(O)c1Cc1cc(Cl)c2cccnc2c1O	0	33*	12	50*	52*	66*	54*	27
Oc1ccc(-c2csc(-c3ccccc3)n2)cc1O	-7	31*	8	45*	59*	59*	48*	31*
CN(C(=S)Nc1ccc(SC(F)F)cc1)c1ccc(O)cc1	4	45*	17	51*	31	2	nt	-4

Source: PubChem BioAssay
